The record followed here is PubChem BioAssay AID602423 (Sanford-Burnham Center for Chemical Genomics, 2012).

Structures are written as SMILES. The source made the active and inactive calls.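 The calls were made as follows: active = IC50 at or below 20 µM; inactive = the rest.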

This assay has as its target glucose-6-phosphate dehydrogenase-6-phosphogluconolactonase (PfGluPho), Plasmodium falciparum 3D7. Description: PfGluPho enzyme inhibitors, SAR follow-up, biochemical, fluorescence intensity, dose response, set 4 (AID 602423). Particulars: recombinant PfGluPho, resazurin-diaphorase NADPH fluorescence. In short, it runs like this: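 System: P. falciparum PfGluPho enzyme / Also added: Glucose-6-phosphate substrate 20 µM plus NADP cofactor 3 µM / Compound: dose-response series / Incubation: reaction 2 h, room temperature, dark / Technique: coupled fluorescence, Ex 530/Em 590 nm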
In general terms: The colour change of resazurin is a common sign of viable cells or microbes.
In the case of `CN1CCC(NC(=O)c2ccc3c(c2)NC(=O)c2ccccc2S3)C1` (configuration not stated), the IC50 is > 80 µM (inactive).
For `CCN1CCC[C@@H]1CNC(=O)c1ccc2c(c1)NC(=O)c1ccccc1N2`, the IC50 was > 80 µM (inactive).
On to `CCN1CCC[C@@H]1CNC(=O)c1ccc2c(c1)NC(=O)c1cccc(C)c1S2`, for which the IC50 was 0.187 µM.
To `CCCCN1CCCC1CNC(=O)c1ccc2c(c1)NC(=O)c1ccccc1S2` (configuration not stated) belongs 19.9 µM.
The same measure for `CCN1CCCCC1CNC(=O)c1ccc2c(c1)NC(=O)c1ccccc1S2` (configuration not stated): > 80 µM (inactive).
To `CN1CCCCC1CNC(=O)c1ccc2c(c1)NC(=O)c1ccccc1S2` (configuration not stated) belongs “inactive”; to `O=C(NCC1CCCCN1)c1ccc2c(c1)NC(=O)c1ccccc1S2` (configuration not stated), “inactive”; to `CCN1CCC[C@@H]1CNC(=O)c1ccc2c(c1)NC(=O)c1cc(F)ccc1S2`, “inactive”.
With `CCCCCCN1CCCC1CNC(=O)c1ccc2c(c1)NC(=O)c1ccccc1S2` (configuration not stated), the IC50 result is “inactive”.
The same measure for `CCN1CCC[C@@H]1CNC(=O)c1ccc2c(c1)NC(=O)c1cc(C)ccc1S2`: “inactive”.
The same measure for `CCN1CCC(NC(=O)c2ccc3c(c2)NC(=O)c2ccccc2S3)C1` (configuration not stated): “inactive”; for `CCCN1CCC[C@@H]1CNC(=O)c1ccc2c(c1)NC(=O)c1ccccc1S2`: 15.1 µM; for `CCN1CCC[C@@H]1CNC(=O)c1ccc2c(c1)NC(=O)c1ccc(F)cc1S2`: 2.98 µM.
To `CN1CCCC1CNC(=O)c1ccc2c(c1)NC(=O)c1ccccc1S2` (configuration not stated) belongs “inactive”; to `CCCN1CCC(NC(=O)c2ccc3c(c2)NC(=O)c2ccccc2S3)C1` (configuration not stated), “inactive”; to `O=C(NC[C@H]1CCCN1)c1ccc2c(c1)NC(=O)c1ccccc1S2`, “inactive”.
For the compound `CCCN1CCCCC1CNC(=O)c1ccc2c(c1)NC(=O)c1ccccc1S2` (configuration not stated), the IC50 entry is “inactive”.

By IC50 is commonly meant the point on the concentration scale where inhibition reaches its midpoint.
